Activity data for three molecules are collected here from ChEMBL document CHEMBL4118256, “Second Generation of Mannich Base-Type Derivatives with in Vivo Activity against Trypanosoma cruzi” (J Med Chem, 2018).

The source made the active and inactive calls. The calls are words filed in the database; no cut-off is given here. Where only a bound is given, the exact number is not on record here.

Data set [1] concerns Trypanosoma cruzi. Briefly: Antitrypanosomal activity against Trypanosoma cruzi MHOM/Pe/2011/Arequipa DTU 5 trypamastigotes infected in Balb/c mouse assessed as reduction in parasitaemia reactivation in lung tissue at 20 mg/kg, po pretreated once daily for 5 consecutive days starting from day 10 post infection followed by cyclophosphamide-induced immunosuppression on day 100 post infection every 4 days for a maximum of 3 doses measured on day 127 post infection by PCR method. The format is functional. On the set-up: scale not given: the % may be the effect or the level left. An outline of the steps: (§1)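 Necropsy on day 127 pi after oral treatment and cyclophosphamide immunosuppression. Tissue DNA was amplified by PCR targeting the ~300 bp T. cruzi SOD gene, 200 nM each primer, 30 cycles with 55.5 °C annealing. Products run on 2 % agarose; positive organs counted out of six mice.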

Data set [2] concerns Trypanosoma cruzi. As to the kind of experiment: Antitrypanosomal activity against Trypanosoma cruzi MHOM/Pe/2011/Arequipa DTU 5 trypamastigotes infected in Balb/c mouse assessed as reduction in parasitaemia reactivation in brain tissue at 20 mg/kg, po pretreated once daily for 5 consecutive days starting from day 10 post infection followed by cyclophosphamide-induced immunosuppression on day 100 post infection every 4 days for a maximum of 3 doses measured on day 127 post infection by PCR method. The format is functional. Further details: scale not given: the % may be the effect or the level left. An outline of the steps: as §1

In data set [3] the test system is Trypanosoma cruzi. As to the kind of experiment: Antitrypanosomal activity against Trypanosoma cruzi MHOM/Pe/2011/Arequipa DTU 5 trypamastigotes infected in Balb/c mouse assessed as reduction in parasitaemia reactivation in adipose tissue at 20 mg/kg, po pretreated once daily for 5 consecutive days starting from day 10 post infection followed by cyclophosphamide-induced immunosuppression on day 100 post infection every 4 days for a maximum of 3 doses measured on day 127 post infection by PCR method. It is filed as functional. Further details: scale not given: the % may be the effect or the level left. A digest of the protocol: as §1

Data set [4] deals with Mus musculus. Briefly: Nephrotoxicity in Balb/c mouse infected with Trypanosoma cruzi MHOM/Pe/2011/Arequipa DTU 5 trypamastigotes assessed as decrease in urea level in serum at 20 mg/kg, po once daily for 5 consecutive days starting from day 75 post infection measured on day 127 post infection by biochemical analysis relative to control. Further details: scale not given: the % may be the effect or the level left. It is filed as toxicity, organism-based. The note with it: in vivo.

The subject of data set [5] is Mus musculus. As to the kind of experiment: Cardiotoxicity in Balb/c mouse infected with Trypanosoma cruzi MHOM/Pe/2011/Arequipa DTU 5 trypamastigotes assessed as change in serum LDH level at 20 mg/kg, po once daily for 5 consecutive days starting from day 10 post infection measured on day 16 post infection by biochemical analysis relative to control. It is filed as toxicity, organism-based. The note with it: in vivo. An outline of the steps:
(§2)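 Serum clinical chemistry in Arequipa-infected female BALB/c mice. Oral 20 mg·kg-1 per day for 5 days, started day 10 or day 75 pi. Samples taken at day 16 pi or day 81 pi, and on necropsy day. Markers: CK-MB and LDH (U/L), AST, ALT and alkaline phosphatase (U/L), total bilirubin. Results scored relative to infected untreated controls; uninfected reference n = 15.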

Data set [6] concerns Trypanosoma cruzi. As to the kind of experiment: Antitrypanosomal activity against Trypanosoma cruzi MHOM/Pe/2011/Arequipa DTU 5 trypamastigotes infected in Balb/c mouse assessed as reduction in parasitaemia reactivation at 20 mg/kg, po pretreated once daily for 5 consecutive days starting from day 10 post infection followed by cyclophosphamide-induced immunosuppression on day 100 post infection every 4 days for a maximum of 3 doses measured up to 1 week post immunosuppression by Neubauer chamber method. The format is functional. Further details: scale not given: the % may be the effect or the level left. An outline of the steps: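 Female BALB/c mice (8-10 weeks, 20-25 g), groups of six, infected i.p. with 5 x 10^5 bloodstream trypomastigotes in 0.2 mL PBS; oral dosing 20 mg·kg-1 per day for 5 days in 5% DMSO/0.5% HPMC vehicle. After day 100 pi, cyclophosphamide 200 mg·kg-1 i.p. every 4 days, up to three doses. Within 1 week after the last dose, fresh-blood bloodstream trypomastigotes counted in a Neubauer chamber. Reactivation expressed relative to untreated infected controls.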

For data set [7], the system named is Trypanosoma cruzi. As to the kind of experiment: Antitrypanosomal activity against Trypanosoma cruzi MHOM/Pe/2011/Arequipa DTU 5 trypamastigotes infected in Balb/c mouse assessed as reduction in splenomegaly at 20 mg/kg, po once daily for 5 consecutive days starting from day 75 post infection measured on day 127 post infection relative to control. The format is functional, organism-based.

Data set [8] has as its system Mus musculus. Briefly: Cardiotoxicity in Balb/c mouse infected with Trypanosoma cruzi MHOM/Pe/2011/Arequipa DTU 5 trypamastigotes assessed as decrease in serum LDH level at 20 mg/kg, po once daily for 5 consecutive days starting from day 75 post infection measured on day 127 post infection by biochemical analysis relative to control. It is filed as toxicity, organism-based. The note with it: in vivo. On the set-up: scale not given: the % may be the effect or the level left. A digest of the protocol: as §2

Data set [9] concerns Mus musculus. As to the kind of experiment: Hepatotoxicity in Balb/c mouse infected with Trypanosoma cruzi MHOM/Pe/2011/Arequipa DTU 5 trypamastigotes assessed as increase in ratio of serum AST to GOT level at 20 mg/kg, po once daily for 5 consecutive days starting from day 10 post infection measured on day 16 post infection by biochemical analysis relative to control. The format is toxicity, organism-based. The note with it: in vivo.

In data set [10] the test system is Mus musculus. As to the kind of experiment: Toxicity in Balb/c mouse assessed as reduction in body mass at 20 mg/kg, po once daily for 5 consecutive days starting from day 75 post infection relative to control. The format is organism-based. On the set-up: scale not given: the % may be the effect or the level left. Conditions: in vivo.
Data set [11] relates to Mus musculus. Briefly: Toxicity in Balb/c mouse assessed as death at 20 mg/kg, po once daily for 5 consecutive days starting from day 75 post infection. The format is organism-based. The note with it: in vivo. A digest of the protocol: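 Female BALB/c mice (8-10 weeks, 20-25 g), groups of six, infected i.p. with 5 x 10^5 Arequipa bloodstream trypomastigotes. Dosing was oral, 20 mg·kg-1 per day for 5 days, given as a 2 mg·mL-1 suspension in 5% DMSO/0.5% hydroxypropyl methylcellulose. Treatment started day 10 pi (acute phase) or day 75 pi (chronic phase). Deaths and body-mass loss were monitored during and after treatment.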

Data set [12] has as its system Trypanosoma cruzi. As to the kind of experiment: Antitrypanosomal activity against Trypanosoma cruzi MHOM/Pe/2011/Arequipa DTU 5 trypamastigotes infected in Balb/c mouse assessed as reduction in parasitaemia reactivation in esophagus tissue at 100 mg/kg, po pretreated once daily for 5 consecutive days starting from day 75 post infection followed by cyclophosphamide-induced immunosuppression on day 100 post infection every 4 days for a maximum of 3 doses measured on day 127 post infection by PCR method. Further details: scale not given: the % may be the effect or the level left. It is filed as functional. A digest of the protocol: as §1

Data set [13] relates to Mus musculus. As to the kind of experiment: Hepatotoxicity in Balb/c mouse infected with Trypanosoma cruzi MHOM/Pe/2011/Arequipa DTU 5 trypamastigotes assessed as change in alkaline phosphatase level at […], po once daily for 5 consecutive days starting from day 75 post infection measured on day 81 post infection by biochemical analysis relative to control. The note with it: in vivo. It is filed as toxicity, organism-based. An outline of the steps:
as §2

Data set [14] has as its system Mus musculus. Briefly: Cardiotoxicity in Balb/c mouse infected with Trypanosoma cruzi MHOM/Pe/2011/Arequipa DTU 5 trypamastigotes assessed as decrease in serum LDH level at […], po once daily for 5 consecutive days starting from day 10 post infection measured on day 16 post infection by biochemical analysis relative to control. It is filed as toxicity, organism-based. Further details: scale not given: the % may be the effect or the level left. The note with it: in vivo. A digest of the protocol:
as §2

For data set [15], the system named is Trypanosoma cruzi. Briefly: Antitrypanosomal activity against Trypanosoma cruzi MHOM/Pe/2011/Arequipa DTU 5 trypamastigotes infected in Balb/c mouse assessed as parasitaemia reactivation at 100 mg/kg, po pretreated once daily for 5 consecutive days starting from day 75 post infection followed by cyclophosphamide-induced immunosuppression on day 100 post infection every 4 days for a maximum of 3 doses measured up to 1 week post immunosuppression by Neubauer chamber method. It is filed as functional.

For data set [16], the system named is Mus musculus. As to the kind of experiment: Nephrotoxicity in Balb/c mouse infected with Trypanosoma cruzi MHOM/Pe/2011/Arequipa DTU 5 trypamastigotes assessed as increase in uric acid level in serum at […], po once daily for 5 consecutive days starting from day 10 post infection measured on day 16 post infection by biochemical analysis relative to control. The format is toxicity, organism-based. The note with it: in vivo.

The subject of data set [17] is Mus musculus. Briefly: Nephrotoxicity in Balb/c mouse infected with Trypanosoma cruzi MHOM/Pe/2011/Arequipa DTU 5 trypamastigotes assessed as increase in uric acid level in serum at […], po once daily for 5 consecutive days starting from day 10 post infection measured on day 127 post infection by biochemical analysis relative to control. Conditions: in vivo. The format is toxicity, organism-based.

On to `O=C(Cn1ccnc1[N+](=O)[O-])NCc1ccccc1` [BENZNIDAZOLE], for which the Activity was 33% in data set [1]; 33% in data set [2]; 33% in [3]; “<= 30%” in data set [4]; under 10% in data set [5]; 75% in data set [6]. The Activity entry in [8] is reported as “<= 20%”; in [9], over 40%; in data set [10] it was over 10%; in [11], “Non-Toxic”. For the same molecule, in data set [7], the result was Active.

With `COc1ccc(C(=O)CCN2CCN(c3ccc(Cl)cc3)CC2)cc1`, the Activity in data set [12] is given as 78%; in data set [13] it was under 10%; in data set [14], “<= 20%”; in data set [15], 20%.

As to `COc1ccc(C(=O)CCN2CCN(c3ccc(F)cc3)CC2)cc1`, the Activity result in [16] is recorded as “<= 20%”; in [17], “<= 10%”.
